ChEMBL document CHEMBL1212766, “Dose escalation study of the safety, tolerability, and pharmacokinetics of nemonoxacin (TG-873870), a novel potent broad-spectrum nonfluorinated quinolone, in healthy volunteers” (Antimicrob Agents Chemother, 2010)
≈ marks a conversion by molar mass, not a printed value.

What was measured:
Homo sapiens [1] = assay: Terminal volume of distribution in healthy human at 1000 mg, po administered as single dose; details: in vivo
Homo sapiens [2] = assay: Toxicity in healthy human assessed as occurrence of headache at 25 […], po; type: organism-based; set-up: route oral; details: in vivo
Homo sapiens [3] = assay: Toxicity in healthy human assessed as occurrence of contact dermatitis at 25 […], po; type: organism-based; set-up: route oral; details: in vivo
Outline: (§1)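 Randomized, double-blind, placebo-controlled single ascending oral doses in healthy volunteers (cohorts of 6 active, 2 placebo; 25–1,500 mg). After a 10-h fast, dose given with 240 ml water; fasting continued 4 h. Subjects were confined to 96 h postdose. AEs were recorded throughout dosing and at follow-up, reported as number and percentage of subjects with events per treatment.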

Homo sapiens [4] = assay: Toxicity in healthy human assessed as occurrence of erythema at 1000 […], po; type: organism-based; set-up: route oral; details: in vivo
Homo sapiens [5] = assay: Terminal volume of distribution in healthy human at 50 mg, po administered as single dose; details: in vivo
Homo sapiens [6] = assay: Toxicity in healthy human assessed as occurrence of ear pain at 250 […], po; type: organism-based; set-up: route oral; details: in vivo
[7] = Tmax in healthy human at 125 mg, po administered as single dose; details: in vivo
[8] = Tmax in healthy human at 500 mg, po administered as single dose; details: in vivo
Homo sapiens [9] = assay: AUC (0 to infinity) in healthy human at 500 […], po administered as single dose; type: ADME, organism-based, Plasma; set-up: time infinity, route oral; details: in vivo
Homo sapiens [10] = assay: Toxicity in healthy human assessed as occurrence of oral hypoesthesia at 250 […], po; type: organism-based; set-up: route oral; details: in vivo
[11] = Tmax in healthy human at 50 mg, po administered as single dose; details: in vivo
Homo sapiens [12] = assay: Clearance in healthy human at 50 […], po administered as single dose; type: ADME, organism-based; set-up: route oral; details: in vivo
Outline: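 Randomized, double-blind, placebo-controlled single ascending oral dose in fasted healthy subjects (six on drug per cohort, with 240 ml water). Plasma sampled predose through 96 h and assayed by validated LC-MS/MS over 5–5,000 ng/ml. Oral clearance (CL_o) came from noncompartmental analysis, with AUC_0-∞ from linear trapezoids plus C_last/λz. Values are means (SD).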

[13] = Renal clearance in healthy human at 1000 […], po administered as single dose; type: ADME, organism-based, Kidney; set-up: route oral; details: in vivo, read-out: CL_renal (converted)
Outline: (§2)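 Renal clearance (CL_r) came from noncompartmental analysis of plasma drawn through 96 h and urine collected over fixed intervals to 96 h. Subjects were fasted healthy volunteers, six per dose cohort, given one oral dose with 240 ml water. Plasma and urine were assayed by LC-MS/MS after solid-phase extraction, with urine LLOQ 200 ng/ml. Values are means (SD).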

Homo sapiens [14] = assay: Toxicity in healthy human assessed as occurrence of erythema at 1500 […], po; type: organism-based; set-up: route oral; details: in vivo
Staphylococcus aureus = assay: Ratio of fCmax to MIC90 for methicillin-sensitive Staphylococcus aureus; type: functional
Outline: (§3)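 Fasted healthy adults got a single oral 500 mg dose with 240 ml water. Plasma was sampled predose to 96 h and assayed by LC-MS/MS (5–5,000 ng/ml). Cmax was read from individual profiles, and AUC0-∞ came from linear trapezoid plus extrapolation. Free fraction was measured by ultrafiltration (30,000 MWCO) of 0.5 and 6 h plasma. Free exposure was divided by the isolate MIC90.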

Homo sapiens [15] = assay: Toxicity in healthy human assessed as occurrence of abdominal pain at 1000 […], po; type: organism-based, Abdomen; set-up: route oral; details: in vivo
Outline: (§4)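 Double-blind, placebo-controlled single ascending oral dose; two placebo and six active subjects per cohort. Adverse events were recorded throughout the dosing period and at follow-up, with confinement to 96 h after dosing. Results are reported as number and percentage of subjects with the event (n/N × 100).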

Homo sapiens [16] = assay: Toxicity in healthy human assessed as occurrence of oral hypoesthesia at 50 […], po; type: organism-based; set-up: route oral; details: in vivo
[17] = Renal clearance in healthy human at 25 mg, po administered as single dose; details: in vivo, read-out: CL_renal (converted)
[18] = Renal clearance in healthy human at 500 mg, po administered as single dose; details: in vivo, read-out: CL_renal (converted)
[19] = Renal clearance in healthy human at 1500 […], po administered as single dose; type: ADME, organism-based, Kidney; set-up: route oral; details: in vivo, read-out: CL_renal (converted)
Outline: as §2

Homo sapiens [20] = assay: Toxicity in healthy human assessed as occurrence of nausea at 25 […], po; type: organism-based; set-up: route oral; details: in vivo
Homo sapiens [21] = assay: Clearance in healthy human at 500 mg, po administered as single dose; details: in vivo
Homo sapiens [22] = assay: AUC (0 to infinity) in healthy human at 25 […], po administered as single dose; type: ADME, organism-based, Plasma; set-up: time infinity, route oral; details: in vivo
Homo sapiens [23] = assay: Toxicity in healthy human assessed as occurrence of oral hypoesthesia at 1000 […], po; type: organism-based; set-up: route oral; details: in vivo
[24] = Clearance in healthy human assessed as recovery of unchanged drug in urine at 25 […], po administered as single dose; type: ADME, organism-based; set-up: route oral; details: read-out: Recovered in urine
Outline: (§5)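 Healthy volunteers, six on drug per cohort, fasted 10 h and given one oral dose with 240 ml water, then fasted 4 h more. Urine was pooled over intervals from 0-2 to 72-96 h and stored at about −70°C. Drug was measured by solid-phase extraction and LC-MS/MS (LLOQ 200 ng/ml), giving the percent of dose recovered unchanged. Values are means (SD).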

Homo sapiens [25] = assay: Toxicity in healthy human assessed as occurrence of nausea at 250 […], po; type: organism-based; set-up: route oral; details: in vivo
Homo sapiens [26] = assay: Toxicity in healthy human assessed as occurrence of pruritus at 1000 […], po; type: organism-based; set-up: route oral; details: in vivo
[27] = Clearance in healthy human assessed as recovery of unchanged drug in urine at 50 […], po administered as single dose; type: ADME, organism-based; set-up: route oral; details: read-out: Recovered in urine
Outline: as §5

Streptococcus pneumoniae [28] = assay: Antimicrobial activity against penicillin-intermediate Streptococcus pneumoniae; type: functional
Streptococcus pneumoniae [29] = assay: Antimicrobial activity against penicillin-resistant Streptococcus pneumoniae; type: functional
Homo sapiens [30] = assay: Terminal volume of distribution in healthy human at 1500 mg, po administered as single dose; details: in vivo
Streptococcus pneumoniae [31] = assay: Antimicrobial activity against Streptococcus pneumoniae; type: functional
Homo sapiens [32] = assay: Toxicity in healthy human assessed as occurrence of contact dermatitis at 1000 […], po; type: organism-based; set-up: route oral; details: in vivo
Outline: as §4

Homo sapiens [33] = assay: Toxicity in healthy human assessed as occurrence of nausea at 1500 […], po; type: organism-based; set-up: route oral; details: in vivo
Homo sapiens [34] = assay: Clearance in healthy human at 1000 mg, po administered as single dose; details: in vivo
Homo sapiens [35] = assay: Toxicity in healthy human assessed as occurrence of contact dermatitis at 1500 […], po; type: organism-based; set-up: route oral; details: in vivo
Outline: as §1

Homo sapiens [36] = assay: Toxicity in healthy human assessed as occurrence of ear pain at 1500 […], po; type: organism-based; set-up: route oral; details: in vivo
Homo sapiens [37] = assay: Toxicity in healthy human assessed as occurrence of erythema at 125 […], po; type: organism-based; set-up: route oral; details: in vivo
Streptococcus pneumoniae [38] = assay: Ratio of fAUC to MIC90 for Streptococcus pneumoniae; type: functional
Outline: as §3

Homo sapiens [39] = assay: Toxicity in healthy human assessed as occurrence of headache at 1500 […], po; type: organism-based; set-up: route oral; details: in vivo

## COc1c(N2C[C@@H](C)C[C@H](N)C2)ccc2c(=O)c(C(=O)O)cn(C3CC3)c12 [NEMONOXACIN]
Homo sapiens [1]
  Vbeta: 5.28 L/kg
Homo sapiens [2]
  Activity: 0%
Homo sapiens [3]
  Activity: 50%
Homo sapiens [4]
  Activity: 17%
Homo sapiens [5]
  Vbeta: 2.78 L/kg
Homo sapiens [6]
  Activity: 0%
[7]
  Tmax: 0.75 h
[8]
  Tmax: 2 h
Homo sapiens [9]
  AUC: 32360 ng·h/mL
Homo sapiens [10]
  Activity: 0%
[11]
  Tmax: 1.08 h
Homo sapiens [12]
  CL: 3.83 mL/min/kg
[13]
  CL renal: 1.4 mL/min/kg
Homo sapiens [14]
  Activity: 50%
Staphylococcus aureus
  Ratio: 24
Homo sapiens [15]
  Activity: 0%
Homo sapiens [16]
  Activity: 0%
[17]
  CL renal: 3 mL/min/kg
[18]
  CL renal: 1.13 mL/min/kg
[19]
  CL renal: 1.15 mL/min/kg
Homo sapiens [20]
  Activity: 0%
Homo sapiens [21]
  CL: 3.3 mL/min/kg
Homo sapiens [22]
  AUC: 1190 ng·h/mL
Homo sapiens [23]
  Activity: 17%
[24]
  dose excreted: 56.2%
Homo sapiens [25]
  Activity: 0%
Homo sapiens [26]
  Activity: 17%
[27]
  dose excreted: 51.1%
Streptococcus pneumoniae [28]
  MIC90: 0.015 µg/mL (≈ 0.0404 µM)
Streptococcus pneumoniae [29]
  MIC90: 0.03 µg/mL (≈ 0.0808 µM)
Homo sapiens [30]
  Vbeta: 3.42 L/kg
Streptococcus pneumoniae [31]
  MIC90: 0.015 µg/mL (≈ 0.0404 µM)
Homo sapiens [32]
  Activity: 0%
Homo sapiens [33]
  Activity: 17%
Homo sapiens [34]
  CL: 3.67 mL/min/kg
Homo sapiens [35]
  Activity: 0%
Homo sapiens [36]
  Activity: 0%
Homo sapiens [37]
  Activity: 0%
Streptococcus pneumoniae [38]
  Ratio: 1812
Homo sapiens [39]
  Activity: 17%
